Blank lines part the entries; values can stand above or below the molecule they belong to.
Assays:
[1] = system: platinum-resistant colorectal tumours; settings: cited from earlier work
[2] = system: metastases of solid tumours; settings: cited from earlier work
[3] = system: cisplatin-resistant ovarian and testicular cancer cell lines; settings: cited from earlier work
A431 carcinoma cells = test: Dark and light toxicity with a 740 nm LED lamp, phase contrast images; format: cell-based, human
HFF cells = test: as above; format: cell-based, human; settings: for light enhancement of cytopathic effect compared to dark toxicity, HFF: 740 nm red light 60 minutes, then 24 hours dark
[4] = Stability in aqueous media by ESR and 51V NMR spectroscopy; format: physicochemical
In short: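 A 50 mM DMSO stock was diluted to 4.0 mM in DI water (pH 7.19) and kept in subdued light at room temperature. ESR spectra were recorded at room temperature immediately and at 24, 48 and 72 h. 51V NMR spectra of the 4.0 mM solutions were taken at 0, 24, 48 and 72 h and at seven days. Control: 4.0 mM NaVO3, pH 7.19.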

[5] = system: murine embryonic fibroblasts; settings: room-light or red-light exposure; cited from earlier work
[6] = system: amelanotic malignant melanoma cells; test: Dark and light toxicity with a 60 W tungsten lamp, phase contrast images; format: cell-based, human
In short: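 ATCC amelanotic melanoma line (from a person) grown at 37 °C, 5% CO2 in high-glucose DMEM with 10% FBS, 0.5% pen-strep, 1% glutamine and 1% non-essential amino acids. 10^5 cells/well seeded; after 24 h, medium swapped for test compound at 5 or 20 µM. After 24 h, cells irradiated 30 min with a 60 W tungsten lamp or kept dark. Phase-contrast images at 10x taken 3 h later. Untreated cells served as control.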

fibrosarcoma cells = settings: room-light or red-light exposure; cited from earlier work
[7] = 4.0 mM in water, pH 7.19, room temperature, day seven

Molecule: [Cl-].[Cl-].[Cl-].[Cl-].[Ru+3].c1ccc2[nH][nH+]cc2c1.c1ccc2[nH]ncc2c1.c1ccc2[nH]ncc2c1 [KP1019]
- activity against platinum-resistant colorectal tumours [1]: excellent activity

Molecule: CS(C)=O.[Cl-].[Cl-].[Cl-].[Cl-].[Ru+3].c1c[nH+]c[nH]1.c1c[nH]cn1 [NAMI-A]
- activity against development and growth of metastases of solid tumours [2]: particularly active

Molecule: Cc1ccnc2c1ccc1c(C)ccnc12.Cc1ccnc2c1ccc1c(C)ccnc12.O=S(=O)([O-])[O-].[O]=[V+2] [metvan, bis(4,7-dimethyl-1,10-phenanthroline)sulfatooxovanadium(IV)]
- effectiveness against cisplatin-resistant ovarian and testicular cancer cell lines [3]: highly effective

- change in intensity of ESR spectra ([4]; 4.0 mM in water, pH 7.19, room temperature, 0, 24, 48, and 72 hours): no decrease in intensity
- vanadium(V) species by 51V NMR [4, 7]: a weak, broad peak at −543 ppm
- vanadium(V) species by 51V NMR ([4]; 4.0 mM in water, pH 7.19, room temperature, up to 72 hours): absence of any vanadium(V) species
- stability in aqueous media (oxidation of vanadium(IV) centre) ([4]; standing at room temperature, pH 7.19): considerable stability
Molecule: [Ru(pbt)2(phen2DTT)VO(sal-L-tryp)]Cl2
- changes in cell morphology of A431 cells (A431 carcinoma cells; 5 μM, dark and light exposure): only slight changes in cell morphology
- cytopathic effect on A431 cells (A431 carcinoma cells; 20 μM): anticancer cytopathic effect
- light enhancement of cancer cell death compared to [Ru(pbt)2(tpphz)VO(sal-L-tryp)]Cl2 treated cells (A431 carcinoma cells; 740 nm light, A431): more pronounced light enhancement of cancer cell death
- light enhancement of cytopathic effect compared to dark toxicity, A431 (A431 carcinoma cells; 740 nm red light 60 minutes, then 24 hours dark): light enhanced cytopathic effects
- changes in morphology of HFF cells (HFF cells; 5 μM and 20 μM, dark and light exposure): only minor changes in morphology
- light enhancement of cytopathic effect compared to dark toxicity, HFF (HFF cells): no effect

- vanadium(V) species by 51V NMR [4, 7]: a weak, broad peak at −543 ppm
Molecule: [Ru(pbt)2(tpphz)VO(sal-L-tryp)]Cl2
- light enhancement of cytopathic effect compared to dark toxicity, HFF (HFF cells): no effect

Molecule: sodium diaqua-4,4',4”,4”'tetrasulfophthalocyaninecobaltate(II) [Na4[Co(tspc)(H2O)2]]
- cytotoxic activity [5]: no cytotoxic activity
- apoptosis of melanoma cells, dark ([6]; 5.0 and 20.0 μM, incubated in the dark one day): do not show significant apoptosis
- impact on melanoma cells under illumination ([6]; 5 or 20 μM, 60 W tungsten lamp 30 minutes): no impact
- cytotoxic activity (fibrosarcoma cells): no cytotoxic activity

Source: article PMC3751419 (Dalton transactions (Cambridge, England : 2003), 2013)
